TRPML3 agonist – human TRPML3 channel agonists, primary screen, cell-based, HEK293 TRPML3-YFP, Fluo-8 calcium fluorescence, 3 µM; 100% = the carbachol control signal; activation, % at 3 µM; Mucolipin-3 (Homo sapiens), Q8TDD5; actives 0.29% (n = 220,000);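 active means activation above its plate's cutoff, the mean activation of the plate's test wells plus 3 SD, cut at about 12% in these data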;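 further: 0% = DMSO only wells and 100% = carbachol wells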
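Test system: HEK293 cells stably carrying human TRPML3-YFP; Doses: single dose, 3 µM final nominal compound, 0.3% DMSO final; Schedule: dye loading 1 h 37 °C then 30 min ambient, 125 s read; Technique: Fluo-8 calcium fluorescence; Benchmarks: high control carbachol 87 µM, low control DMSO.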
V1R ag counter – agonists of human V1a receptor, primary screen, counter-screen for OXTR agonist project, fluorescence, CHO-V1R cells; Vasopressin V1a receptor (Homo sapiens), P37288; Fluo-8 calcium fluorescence, agonist mode; 0% DMSO, 100% 3 nM vasopressin; activation, % at 3 µM; actives 0.25% (n = 320,000); AID 2797, 2010;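 active means activation above the mean activation of all tested compounds plus 3 SD, per screening run, cut at about 20% in these data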;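 further: signal is peak over basal fluorescence ratio across a 100 second FLIPR read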
OXTR ag – human OXTR agonists, primary screen, fluorescence, CHO-OTR cells, Fluo-8 calcium; activation, % at 3 µM; Oxytocin receptor (Homo sapiens), P30559; Fluo-8 calcium fluorescence; normalized: DMSO 0%, oxytocin 100%; actives 0.32% (n = 320,000); AID 2435, 2010;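 active means activation above the mean of all tested compounds plus 3 SD, cutoff set per screening run, cut at about 20% in these data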;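 further: peak over basal fluorescence ratio from a 100 s FLIPR kinetic read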
Target sequence (P30559 whole entry, looked up): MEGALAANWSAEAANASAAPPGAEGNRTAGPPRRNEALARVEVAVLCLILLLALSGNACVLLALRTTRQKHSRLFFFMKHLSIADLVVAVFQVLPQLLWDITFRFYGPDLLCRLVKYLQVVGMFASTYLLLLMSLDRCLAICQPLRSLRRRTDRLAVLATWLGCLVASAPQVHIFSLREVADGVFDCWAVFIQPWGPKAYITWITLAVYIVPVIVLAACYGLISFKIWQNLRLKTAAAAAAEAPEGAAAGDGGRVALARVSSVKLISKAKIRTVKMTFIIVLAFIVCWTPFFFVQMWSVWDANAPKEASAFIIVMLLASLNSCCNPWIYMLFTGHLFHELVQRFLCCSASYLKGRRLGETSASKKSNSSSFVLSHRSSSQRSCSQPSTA
TRPN1 ag – zebrafish TRPN1 channel agonists, primary screen, cell-based, HEK293, calcium fluorescence. HEK293 zebrafish TRPN1-YFP, Fluo-8 calcium fluorescence; 100% = response to 87 µM carbachol. AID 1424, 2008. activation, % at 3 µM. actives 0.18% (n = 220,000);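 active means activation above its plate's cutoff, the mean activation of test wells on that plate plus 3 SD, cut at about 19% in these data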;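 further: 0% = DMSO alone and 100% = 87 µM carbachol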
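Material – zebrafish TRPN1-YFP in HEK293 cells · Doses – 3 µM single point · Schedule – dye 1 h 37 °C plus 30 min RT · Signal – Fluo-8 calcium fluorescence, excitation 470-495 nm, emission 515-575 nm · Read-out – % activation versus carbachol response · Control set – carbachol high, DMSO low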
OXTR potentiate – human OXTR potentiators, primary screen, fluorescence, CHO-OTR cells, Fluo-8 calcium; Oxytocin receptor (Homo sapiens), P30559; Fluo-8 calcium fluorescence, potentiator mode; 0% = oxytocin EC15, 100% = EC100; activation, % at 3 µM; actives 0.061% (n = 320,000); AID 2445, 2010;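 active means activation above that plate's cutoff, the mean activation of tested compounds plus 3 SD, cut at about 6.6% in these data, passing the limit was not always enough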;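 further: 100% uses oxytocin at 75 nM as the full agonist control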
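Assay system: CHO cell line stably expressing human OTR. Reagent: EC15 oxytocin agonist. Dosing: single dose, 3.0 µM nominal final compound concentration. Timing: compound 6 min at room temperature before oxytocin, 100 s read. Signal: kinetic Fluo-8 calcium fluorescence. Controls: oxytocin EC15 low and EC100 high.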
TRPN1 ag 2 – zebrafish TRPN1 channel agonists, counter-screen for TRPML3 agonist project, cell-based, HEK293 TRPN1-YFP, Fluo-8 calcium; shares compounds with TRPML3 agonist; Fluo-8 calcium fluorescence; scaled: carbachol wells 100%, DMSO wells 0%; activation, % at 3 µM; actives 10% (n = 310); AID 1525, 2009;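 active means mean activation over replicates above a set limit taken from the earlier TRPN1 channel primary screen, cut at about 19% in these data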;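 further: 100% = carbachol and 0% = 0.3% DMSO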
TRPML3 ag conf – human TRPML3 channel agonists, confirmation, cell-based, HEK293 TRPML3-YFP, Fluo-8 calcium, triplicate; Fluo-8 calcium fluorescence; 100% set by carbachol, 0% by DMSO; shares compounds with TRPML3 agonist; AID 1526, 2009; activation, % at 3 µM; actives 80% (n = 310);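 active means activation above a set limit derived from the earlier primary screen, cut at about 12% in these data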
OXTR agonist cf – human OXTR agonists, confirmation, fluorescence, CHO-OTR cells, triplicate | shares compounds with OXTR ag | Fluo-8 calcium fluorescence, agonist | activation, % at 3 µM | actives 20% (n = 390);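 active means mean activation above about 20% derived from the earlier single-dose screen, limit read from the data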;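 further: peak over minimum fluorescence ratio per well during a 100 second FLIPR read; 0% = DMSO alone and 100% = oxytocin high control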
V1R ag counter 3x – V1a receptor agonists, calcium signal, counter-screen for OXTR agonist project, triplicate, fluorescence, CHO-V1R cells; activation, % at 3 µM; AID 434991, 2010; actives 10% (n = 390); shares compounds with OXTR ag; Fluo-8 calcium fluorescence;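 active means mean activation over triplicate exceeds the hit threshold set in the earlier primary screen, cut at about 20% in these data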;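 further: peak over basal fluorescence ratio within a 100 second read; 0% = DMSO alone and 100% = 3 nM vasopressin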
An asterisk follows results filed as active; x = no result shown. Only some compounds are listed: those with a hit (about 0.58% of all), similar ones and a draw of the others.

SMILES | TRPML3 agonist | V1R ag counter | OXTR ag | TRPN1 ag | OXTR potentiate | OXTR agonist cf | V1R ag counter 3x | others
CCCOC(=O)c1ccc(Oc2coc3c(CN(CC)CC)c(O)ccc3c2=O)cc1 | 1 | 1 | 0 | 0 | -11 | x | x
CC1=C/C(=N\OS(=O)(=O)c2ccccc2)C(C)=CC1=O | 13* | 11 | 20* | 13 | -22 | 9 | 11 | TRPN1 ag 2=20*;TRPML3 ag conf=42*
Cc1ccccc1Cn1nnc(C(=O)Nc2cccc(C)c2C)c1N | 5 | 17 | 22* | 9 | -7 | 22* | 14
CC(=O)c1sc(NC(=O)C2(F)C(F)(F)C(F)(F)C(F)(F)C(F)(F)C2(F)F)nc1C | 22* | 11 | 21* | 19 | -11 | 16 | 11 | TRPN1 ag 2=31*;TRPML3 ag conf=16*
CSc1ccc(CN2C(=O)NC3(CCCCCCC3)C2=O)cc1 | 2 | -1 | -2 | 5 | -21 | x | x
COc1ccc(Cc2nnc(SCC(=O)Nc3ccc(N4CCOCC4)cc3)n2C)cc1 | x | 1 | 0 | x | -4 | x | x
Cc1cc(OCCOCCNCc2ccccc2)ccc1C(C)C | x | 11 | 22* | x | -15 | 3 | 1
COc1ccc(CC(=O)Nc2nccs2)cc1S(=O)(=O)N1CCOCC1 | x | 2 | 2 | x | 0 | x | x
Cc1cc(C)c(S(=O)(=O)Nc2ncccc2C)c(C)c1 | x | 1 | 0 | x | -3 | x | x
CC(=O)Nc1ccc(/C(C)=N/Nc2nc(Nc3cccc4ccccc34)nc(N3CCOCC3)n2)cc1 | 5 | 12 | 25* | 9 | -13 | 0 | 0
CC1CCCCC1NC(=O)CN1C(=O)CSc2cc(S(=O)(=O)N3CCCCCC3)ccc21 (configuration not stated) | 33* | -2 | -3 | -1 | -10 | x | x | TRPN1 ag 2=-1;TRPML3 ag conf=8
CC1CCN(CCC(=O)Nc2ccc(F)c(F)c2)CC1 | x | 1 | 1 | x | 7 | x | x
Cc1cc(C)n(-c2nc(Nc3ccccc3)nc(-n3nc(C)cc3C)n2)n1 | 1 | 0 | 0 | 1 | -7 | x | x
CSc1ccc2c(c1)N(CCC1CCCCN1C)c1ccccc1S2 (configuration not stated) | 1 | 9 | 24* | 2 | -10 | 16 | 5
CC(=O)Nc1ccc(S(=O)(=O)N2CCN=C2SCc2ccc([N+](=O)[O-])cc2)cc1 | x | 16 | 13 | x | -17 | x | x
c1ccc2c(c1)OCCOCCOCCOCCOCCOc1ccccc1OCCOCCOCCO2 | 12* | 13 | 21* | 11 | -11 | 10 | 12 | TRPN1 ag 2=25*;TRPML3 ag conf=11
COc1nc(C)cc(C)c1S(=O)(=O)c1ccccc1C | x | -1 | -2 | x | -5 | x | x
Cc1ccccc1OC1C(=O)N(Cc2ccc3c(c2)OCO3)C1c1sccc1C (configuration not stated) | 0 | 3 | 3 | 2 | -12 | x | x
COc1ccc(NC(=O)CSc2nc(N)c(NC(=O)c3ccccc3F)c(=O)[nH]2)cc1 | x | 0 | 0 | x | -4 | x | x
O=C(COC(=O)CCC(NC(=O)OCc1ccccc1)C(=O)OCC(=O)Nc1ccccc1)Nc1ccccc1 (configuration not stated) | 0 | 3 | 1 | -1 | -9 | x | x
Cc1nc(-c2ccccc2)sc1C1(C)CC(c2cccc(F)c2)=NO1 (configuration not stated) | x | 1 | 0 | x | 2 | x | x
CCOC(=O)CN1C(=O)NC(C)(c2ccc(OC(F)F)cc2)C1=O (configuration not stated) | 0 | 3 | 6 | 0 | -9 | x | x
O=C(CCN1CCN(Cc2ccccc2)CC1)Nc1ccc(OCc2ccccc2)cc1 | 3 | 15 | 22* | 3 | -12 | 11 | 8
Cc1ccc(NC(=O)c2cnc(N3CCN(c4ccccn4)CC3)c3ccccc23)c(Br)c1 | 25* | 11 | -1 | 3 | -11 | x | x | TRPN1 ag 2=4;TRPML3 ag conf=48*
COC(=O)c1sc(NC(=S)NC(=O)c2ccccc2C)nc1C | 0 | 10 | 28* | 0 | -26 | 33* | 39*
SMILES | TRPML3 agonist | V1R ag counter | OXTR ag | TRPN1 ag | OXTR potentiate | OXTR agonist cf | V1R ag counter 3x | others
CCC1(c2ccccc2)NC(=O)N(CC(=O)Nc2cccnc2Cl)C1=O (configuration not stated) | x | 2 | 4 | x | -3 | x | x
CCOc1ccc(/C=C/C2=Cc3c(sc(NC(=O)CSc4n[nH]c(N)n4)c3C#N)C(C)(C)C2)cc1 | 3 | 9 | 27* | 7 | 2 | 12 | 7
COc1cccc(CNCCc2c[nH]c3ccccc23)c1OCc1ccccc1 | 0 | 15 | 29* | -2 | -16 | 17 | 16
COc1cc(/C=C2\S/C(=N/S(=O)(=O)c3ccc(C)cc3)NC2=O)c([N+](=O)[O-])cc1OC | 0 | -1 | -1 | 1 | 1 | x | x
N#C/C(=C\c1ccc(N2CCOCC2)o1)C(=O)NCCc1ccccc1 | 14* | 19 | 21* | 26* | -14 | 23* | 46*
Cc1ccc(N2C(=O)C(NC(=O)c3ccccc3)(C(F)(F)F)C3=C2CC(C)(C)CC3=O)cc1 (configuration not stated) | 1 | 0 | -1 | -1 | -3 | x | x
CCOc1ccc(NC(=O)C(C)Oc2ccc(C#N)cc2)cc1S(=O)(=O)N1CCCC1 (configuration not stated) | x | 9 | 20* | x | -10 | 16 | 8
N=C1SCC(=O)N1c1ncc(Cc2ccccc2Cl)s1 | 137* | x | x | 3 | x | x | x | TRPN1 ag 2=5;TRPML3 ag conf=170*
COC(=O)c1ccc([C@H](NC(=O)c2ccco2)[C@]2(C)C[C@H]2C2CCCCC2)cc1 | x | 1 | -2 | x | -11 | x | x
CCn1c(SCC(=O)N(C)c2ccccc2)nc2c([nH]c3ccccc32)c1=O | x | -1 | -1 | x | -9 | x | x
Cc1csc(NC(=O)CSc2nnc(NC(=O)COc3ccccc3)s2)n1 | 1 | -1 | -1 | 2 | -8 | x | x
Cc1cccc(C(=O)OC(C)C(=O)Nc2ccc(S(=O)(=O)Nc3ncccn3)cc2)c1C (configuration not stated) | x | 0 | 0 | x | -7 | x | x
